Tests used:
[1] = target: 11-beta-hydroxysteroid dehydrogenase 1 (Mus musculus, UniProt P50172); assay: Inhibition of mouse 11beta-HSD1 expressed in Escherichia coli
Outline: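 Reductase-direction SPA. Total cortisone was 175 nM, including 75 nM ³H-cortisone, with NADPH cofactor in 50 mM Tris–HCl pH 7.2 and 1 mM EDTA. An NADPH regeneration system (1 mM G-6-P, 1 U/mL G-6-PDH) was included. Final enzyme was 0.015 mg/mL, keeping substrate consumption below 25%. The reaction ran 30 min at room temperature. ³H-cortisol was captured by anti-cortisol mAb and anti-mouse SPA beads, then scintillation-counted. IC50 came from % inhibition versus an uninhibited control, as the mean of two experiments.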

[2] = target: T1, 11-beta-hydroxysteroid dehydrogenase type 2 (Mus musculus, UniProt P51661); assay: Inhibition of mouse 11beta-HSD2
T1 sequence (P51661 whole entry): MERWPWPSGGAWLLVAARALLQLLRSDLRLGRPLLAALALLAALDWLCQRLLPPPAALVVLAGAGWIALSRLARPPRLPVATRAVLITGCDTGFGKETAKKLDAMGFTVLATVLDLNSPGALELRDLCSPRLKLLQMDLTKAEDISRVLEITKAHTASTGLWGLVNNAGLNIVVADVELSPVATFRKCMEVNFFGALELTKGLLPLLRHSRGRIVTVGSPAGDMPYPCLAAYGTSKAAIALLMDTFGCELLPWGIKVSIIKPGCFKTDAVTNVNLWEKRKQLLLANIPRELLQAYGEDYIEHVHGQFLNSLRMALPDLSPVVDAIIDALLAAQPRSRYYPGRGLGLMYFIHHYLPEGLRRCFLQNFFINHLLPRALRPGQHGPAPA

[3] = target: T2, 11-beta-hydroxysteroid dehydrogenase type 2 (Homo sapiens, UniProt P80365); assay: Inhibition of human 11beta-HSD2
T2 sequence (P80365 whole entry): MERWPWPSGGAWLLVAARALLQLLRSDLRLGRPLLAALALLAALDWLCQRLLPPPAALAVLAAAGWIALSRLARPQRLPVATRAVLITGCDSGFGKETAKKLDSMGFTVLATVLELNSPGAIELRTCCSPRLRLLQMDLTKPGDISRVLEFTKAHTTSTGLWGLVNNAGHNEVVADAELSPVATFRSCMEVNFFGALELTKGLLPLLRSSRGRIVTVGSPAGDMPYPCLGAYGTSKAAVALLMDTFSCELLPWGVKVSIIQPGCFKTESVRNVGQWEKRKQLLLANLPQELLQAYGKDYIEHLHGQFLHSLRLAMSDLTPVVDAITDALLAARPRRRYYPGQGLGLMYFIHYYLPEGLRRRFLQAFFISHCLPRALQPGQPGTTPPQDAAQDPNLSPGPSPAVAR

[4] = Stability in mouse liver microsomes after 30 min; type: ADME, Microsome; settings: read-out: Stability
Outline: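 Compounds were incubated 30 min with mouse liver microsomes; the result is expressed as % parent remaining.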

[5] = target: T3, 11-beta-hydroxysteroid dehydrogenase 1 (Homo sapiens, UniProt P28845); assay: Inhibition of human 11beta-HSD1 expressed in Escherichia coli
T3 sequence (P28845 whole entry): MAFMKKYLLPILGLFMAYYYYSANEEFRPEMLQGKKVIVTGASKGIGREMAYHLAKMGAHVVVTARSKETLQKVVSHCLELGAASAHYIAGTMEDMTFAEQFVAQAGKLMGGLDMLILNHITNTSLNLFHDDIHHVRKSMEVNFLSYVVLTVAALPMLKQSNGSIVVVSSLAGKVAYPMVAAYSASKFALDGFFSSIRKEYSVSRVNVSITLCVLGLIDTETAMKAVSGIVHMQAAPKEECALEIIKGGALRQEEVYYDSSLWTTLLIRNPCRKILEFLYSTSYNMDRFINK

[6] = target: T3, 11-beta-hydroxysteroid dehydrogenase 1; assay: Inhibition of human 11beta-HSD1 expressed in HEK293 cells; type: cell-based
[7] = target: 11-beta-hydroxysteroid dehydrogenase 1 (Mus musculus) (UniProt P50172); assay: Inhibition of DIO mouse liver 11beta-HSD1 at 30 mg/kg 7 hrs post dose; type: organism-based; set-up: dose 30 mg/kg
11-beta-hydroxysteroid dehydrogenase 1 (Mus musculus), sequence (P50172 whole entry, looked up): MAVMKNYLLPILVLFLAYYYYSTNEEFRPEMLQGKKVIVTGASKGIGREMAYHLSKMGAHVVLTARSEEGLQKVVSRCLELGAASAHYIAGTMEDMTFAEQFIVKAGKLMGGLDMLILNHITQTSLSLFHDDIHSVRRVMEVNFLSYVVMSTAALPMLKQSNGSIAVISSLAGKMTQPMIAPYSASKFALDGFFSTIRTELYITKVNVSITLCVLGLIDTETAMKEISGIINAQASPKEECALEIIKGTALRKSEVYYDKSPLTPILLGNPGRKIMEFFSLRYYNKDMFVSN
Outline: (§1)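 DIO mice received one oral 30 mpk dose in 1% Tween 80 / 0.2% hydroxypropyl methylcellulose, 3 mice per point. Liver, epididymal fat and brain were excised at 7 or 16 h, weighed, minced in about 5 volumes PBS and given cortisone at 10 final. Incubation was at 37 °C, 5% CO₂: liver 20 min, fat and brain 3 h. Cortisol was read by LC-MS; % inhibition is versus the vehicle group.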

[8] = target: 11-beta-hydroxysteroid dehydrogenase 1 (Mus musculus) (UniProt P50172); assay: Inhibition of DIO mouse brain 11beta-HSD1 at 30 mg/kg 16 hrs post dose; type: organism-based; set-up: dose 30 mg/kg; outline: as §1
[9] = Plasma clearance in mouse at 10 mg/kg; type: ADME, organism-based; set-up: dose 10 mg/kg
Outline: (§2)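 Mouse PK: single 10 mg/kg doses given intravenously and orally; the parameters were calculated from these dosings.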

[10] = Half life in mouse plasma at 10 mg/kg; type: ADME, organism-based; set-up: dose 10 mg/kg; outline: as §2
[11] = target: 11-beta-hydroxysteroid dehydrogenase 1 (Mus musculus) (UniProt P50172); assay: Inhibition of DIO mouse adipose tissue 11beta-HSD1 at 30 mg/kg 7 hrs post dose; type: organism-based; set-up: dose 30 mg/kg; outline: as §1
[12] = target: 11-beta-hydroxysteroid dehydrogenase 1 (Mus musculus) (UniProt P50172); assay: Inhibition of DIO mouse brain 11beta-HSD1 at 30 mg/kg 7 hrs post dose; type: organism-based; set-up: dose 30 mg/kg; outline: as §1
[13] = target: 11-beta-hydroxysteroid dehydrogenase 1 (Mus musculus) (UniProt P50172); assay: Inhibition of DIO mouse adipose tissue 11beta-HSD1 at 30 mg/kg 16 hrs post dose; type: organism-based; set-up: dose 30 mg/kg; outline: as §1
[14] = Bioavailability in mouse plasma at 10 mg/kg; type: ADME, organism-based; outline: as §2
[15] = target: 11-beta-hydroxysteroid dehydrogenase 1 (Mus musculus) (UniProt P50172); assay: Inhibition of DIO mouse liver 11beta-HSD1 at 30 mg/kg 16 hrs post dose; type: organism-based; set-up: dose 30 mg/kg; outline: as §1

11-beta-hydroxysteroid dehydrogenase 1 (Mus musculus, UniProt P50172), sequence (P50172 whole entry): as the sequence (P50172 whole entry, looked up) above

IC50 [1] [nM]	IC50 [2] [nM]	IC50 [3] [nM]	remaining at 0.5 h [4] [%]	IC50 [5] [nM]	IC50 [6] [nM]	inhibition [7] [%]	inhibition [8] [%]	clearance [9] [mL/min/kg]	half-life [10] [h]	inhibition [11] [%]	inhibition [12] [%]	inhibition [13] [%]	bioavailability [14] [%]	inhibition [15] [%]	SMILES
101	100000														CC(C)(Oc1ccc(Cl)cc1)C(=O)N[C@H]1C2C[C@@H]3C[C@H]1C[C@@](c1noc(=O)[nH]1)(C2)C3
51	> 100000	> 100000	89	44	444										CC(C)(Oc1ccc(N2CCOCC2)cn1)C(=O)N[C@H]1C2C[C@@H]3C[C@H]1C[C@@](CC(N)=O)(C2)C3
11	> 100000	> 100000	83	5	38										CC(C)(Oc1ccc(-n2cccn2)cn1)C(=O)N[C@H]1C2C[C@@H]3C[C@H]1C[C@@](CC(N)=O)(C2)C3
65	15000	> 100000	100	14	165										CC(C)(C(=O)N[C@H]1C2C[C@@H]3C[C@H]1C[C@@](CC(N)=O)(C2)C3)c1ccc(C#N)cn1
26	> 100000		64			89	79	76.7	0.4	92	85	67	61.6	84	CC(C)(Oc1ccc(Cl)cc1)C(=O)N[C@H]1C2C[C@@H]3C[C@H]1C[C@@](/C(N)=N/O)(C2)C3
11			3												CC(C)(Oc1ccc(Cl)cc1)C(=O)N[C@H]1C2C[C@@H]3C[C@H]1C[C@@](c1ncc[nH]1)(C2)C3
205	50000	> 100000	25	146	306										CC(C)(Oc1ccc(Cl)cc1)C(=O)N[C@H]1C2C[C@@H]3C[C@H]1C[C@@](c1nc(C#N)c(N)o1)(C2)C3
87	7000	> 100000	79	41	119	62	9	20	2.3	17	11	20	39.7	37	CC(C)(Oc1ccc(Cl)cc1)C(=O)N[C@H]1C2C[C@@H]3C[C@H]1C[C@@](Cc1nnn[nH]1)(C2)C3
71			30												CC(C)(Oc1ccc(Cl)cc1)C(=O)N[C@H]1C2C[C@@H]3C[C@H]1C[C@@](c1ccno1)(C2)C3
310	> 100000	> 100000	83	29	246										CNc1ccc(C(C)(C)C(=O)N[C@H]2C3C[C@@H]4C[C@H]2C[C@@](CC(N)=O)(C3)C4)cn1
92	20700		94			40		3.33	2	70		35	96.1	0	CC(C)(Oc1ccc(Cl)cc1)C(=O)N[C@H]1C2C[C@@H]3C[C@H]1C[C@@](CC(=O)O)(C2)C3
4	> 100000		87			57				47		23		0	CC(C)(Oc1ccc(Br)cn1)C(=O)N[C@H]1C2C[C@@H]3C[C@H]1C[C@@](CC(N)=O)(C2)C3
74	28000		78			99	18	13.3	2.6	50	67	23	86.3	93	CC(C)(Oc1ccc(Cl)cc1)C(=O)N[C@H]1C2C[C@@H]3C[C@H]1C[C@@](CCC(=O)O)(C2)C3
53			41												CC(C)(Oc1ccc(Cl)cc1)C(=O)N[C@H]1C2C[C@@H]3C[C@H]1C[C@@](c1nnc(N)[nH]1)(C2)C3
519	> 100000	> 100000		185	> 10000										CN1CCN(c2ccc(OC(C)(C)C(=O)N[C@H]3C4C[C@@H]5C[C@H]3C[C@@](CC(N)=O)(C4)C5)nc2)CC1

— ChEMBL document CHEMBL1137283, “Synthesis and biological evaluation of heterocycle containing adamantane 11beta-HSD1 inhibitors” (Bioorg Med Chem Lett, 2006)
